Experimental data reported in ChEMBL document CHEMBL1140467, “Small molecule ago-allosteric modulators of the human glucagon-like peptide-1 (hGLP-1) receptor” (Bioorg Med Chem Lett, 2007).
Activity calls are given as the source filed them. No cut-off for these calls is given here.

Tests used:
[1] = biological target: T1, Glucagon-like peptide 1 receptor (Homo sapiens, UniProt P43220); experiment: Agonist activity at human GLP1 assessed as stimulation of cAMP relative to cAMP; type: functional
Summary of the method: (§1)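 cAMP production was measured in a membrane-based assay at the human GLP-1 receptor. Potency is reported as EC50 and efficacy as Emax (%).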

[2] = biological target: T1, Glucagon-like peptide 1 receptor; experiment: Agonist activity at human GLP1 assessed as stimulation of cAMP; type: functional; summary of the method: as §1
[3] = biological target: T1, Glucagon-like peptide 1 receptor; experiment: Effect on augmentation of [125]GLP1 binding to human GLP1; settings: read-out: IC50 (the source's name)
Summary of the method: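 Test agents were incubated with human GLP-1 receptor and GLP-1, and the rise in GLP-1 binding was followed across agent concentrations. IC50 is the agent concentration giving 50% of its maximal augmentation of GLP-1 binding.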

Pancreas = experiment: Effect on release of insulin in perfused rat pancreas; type: functional, tissue-based
Mus musculus = species: Mus musculus; experiment: Effect on release of insulin in mouse islets; type: functional

T1 sequence (P43220 whole entry): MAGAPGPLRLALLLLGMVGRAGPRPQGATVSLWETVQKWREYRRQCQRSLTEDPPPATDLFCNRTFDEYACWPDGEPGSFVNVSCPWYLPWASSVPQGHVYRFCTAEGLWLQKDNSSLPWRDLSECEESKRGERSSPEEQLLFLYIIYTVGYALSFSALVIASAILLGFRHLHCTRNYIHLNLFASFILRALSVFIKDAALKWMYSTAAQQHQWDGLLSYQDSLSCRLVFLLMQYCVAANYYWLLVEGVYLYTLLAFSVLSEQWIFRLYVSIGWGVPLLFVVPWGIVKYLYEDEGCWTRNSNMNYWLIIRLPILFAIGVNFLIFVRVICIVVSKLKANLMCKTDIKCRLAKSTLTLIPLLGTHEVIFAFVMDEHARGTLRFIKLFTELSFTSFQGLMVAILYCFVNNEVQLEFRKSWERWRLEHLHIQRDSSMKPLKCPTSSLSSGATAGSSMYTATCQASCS

Emax [1]	EC50 [2]	EC50 [3]	SMILES	further results
19%	5100 nM	–	Cc1nnc([S+]([O-])c2nc3cc(Cl)c(Cl)cc3nc2C(C)C)s1 (stereo unspecified)	–
52%	2600 nM	–	CON(C)c1nc2cc(Cl)c(Cl)cc2nc1S(C)(=O)=O	–
35%	5000 nM	253 nM	CC(C)c1nc2cc(Cl)c(Cl)cc2nc1S(C)(=O)=O	–
< 2%	–	–	CCOC(=O)c1nc2cc(Cl)c(Cl)cc2nc1C(F)(F)F	–
< 2%	–	–	CCCc1nc2cc(C)c(C)cc2nc1S(C)(=O)=O	–
46%	–	–	CC(C)Sc1nc2cc(Cl)c(Cl)cc2nc1S(C)(=O)=O	–
–	–	–	COC(=O)c1cc2cc(Cl)c(Cl)cc2nc1S(C)(=O)=O	Activity [2]: inactive
75%	1800 nM	460 nM	CC(C)N(C)c1nc2cc(Cl)c(Cl)cc2nc1S(C)(=O)=O	–
38%	14000 nM	–	CS(=O)(=O)c1nc2cc(Cl)c(Cl)cc2nc1N1CCC(=O)N1	–
68%	1200 nM	404 nM	CCCc1nc2cc(Cl)c(Cl)cc2nc1S(C)(=O)=O	–
< 2%	–	> 10000 nM	CC(C)C(=O)c1nc2cc(Cl)c(Cl)cc2nc1C(C)C	–
< 2%	–	–	CCCc1nc2cc(OC)c(OC)cc2nc1S(C)(=O)=O	–
31%	5000 nM	–	CC(C)Nc1nc2cc(Cl)c([N+](=O)[O-])c(C(F)(F)F)c2nc1S(C)(=O)=O	–
64%	3300 nM	–	CC(C)c1nc2cc(Cl)c(Cl)cc2nc1S(=O)(=O)Cc1ccc(S(=O)(=O)CC2CC2)cc1	–
38%	1500 nM	–	CC(C)Nc1nc2c([N+](=O)[O-])c(Cl)c(Cl)cc2nc1S(C)(=O)=O	–
47%	1000 nM	–	Cc1nnc(S(=O)(=O)c2nc3cc(Cl)c(Cl)cc3nc2C(C)C)s1	–
–	–	–	O=S1(=O)CCCc2nc3cc(Cl)c(Cl)cc3nc21	Activity [2]: inactive
47%	2200 nM	530 nM	CN(C)c1nc2cc(Cl)c(Cl)cc2nc1S(C)(=O)=O	–
94%	175 nM	–	CCC(C)Nc1nc2cc(Cl)c(Cl)cc2nc1S(C)(=O)=O (stereo unspecified)	–
< 2%	–	–	N#Cc1nc2cc(Cl)c(Cl)cc2nc1C(F)(F)F	–
44%	4300 nM	–	CCC(C)Nc1nc2cc(Cl)c([N+](=O)[O-])cc2nc1S(C)(=O)=O (stereo unspecified)	–

Emax [1]	EC50 [2]	EC50 [3]	SMILES	further results
–	–	–	CC(C)n1c(S(C)(=O)=O)nc2cc(Cl)c(Cl)cc21	Activity [2]: inactive
46%	725 nM	109 nM	CCNc1nc2cc(Cl)c(Cl)cc2nc1S(C)(=O)=O	–
69%	433 nM	–	CS(=O)(=O)c1nc2cc(Cl)c(Cl)cc2nc1NC1CCCc2ccccc21 (stereo unspecified)	–
43%	1400 nM	–	CS(=O)(=O)c1nc2cc(Cl)c(Cl)cc2nc1NC1CCS(=O)(=O)C1 (stereo unspecified)	–
42%	2200 nM	–	CC(C)(C)Nc1nc2c(Cl)cc(C(F)(F)F)cc2nc1S(C)(=O)=O	–
32%	14000 nM	–	CC(=O)NNc1nc2cc(Cl)c(Cl)cc2nc1S(C)(=O)=O	–
82%	214 nM	107 nM	CC(C)Nc1nc2cc(Cl)c(Cl)cc2nc1S(C)(=O)=O	–
< 2%	–	–	CC(C)c1nc2cc(Cl)c(Cl)cc2nc1O	–
72%	2200 nM	–	CS(=O)(=O)c1nc2cc(Cl)c(Cl)cc2nc1N1CCCC1	–
24%	> 10000 nM	3100 nM	CCOC(=O)c1nc2cc(Cl)c(Cl)cc2nc1S(C)(=O)=O	–
85%	155 nM	–	CC(C)(C)Nc1nc2cc(Cl)c(Cl)cc2nc1S(C)(=O)=O	Activity (Pancreas): Active; Activity (Mus musculus): Active
40%	2600 nM	91 nM	CS(=O)(=O)c1nc2cc(Cl)c(Cl)cc2nc1C(F)(F)F	–
24%	6300 nM	–	CS(=O)(=O)c1nc2cc(Cl)c(Cl)cc2nc1N	–
< 2%	–	–	Nc1nc2cc(Cl)c(Cl)cc2nc1C(F)(F)F	–
22%	7100 nM	–	CC(=O)NCCNc1nc2cc(Cl)c(Cl)cc2nc1S(C)(=O)=O	–
< 2%	–	> 10000 nM	CCN(CC)C(=O)c1nc2cc(Cl)c(Cl)cc2nc1C(C)C	–
71%	3000 nM	551 nM	CC(C)c1nc2cc(Cl)c(Cl)cc2nc1S(=O)(=O)CCC1OCCO1	–
65%	4900 nM	–	COC(=O)CCNS(=O)(=O)c1ccc(CS(=O)(=O)c2nc3cc(Cl)c(Cl)cc3nc2C(C)C)cc1	–
< 2%	–	–	CCOP(=O)(OCC)c1nc2cc(Cl)c(Cl)cc2nc1C(F)(F)F	–
29%	30000 nM	1100 nM	CC(C)c1nc2cc(Cl)c(Cl)cc2nc1[S+](C)[O-] (stereo unspecified)	–
63%	1200 nM	459 nM	CC(C)c1nc2cc(Cl)c(Cl)cc2nc1S(=O)(=O)Cc1ccc(S(C)(=O)=O)cc1	–
